Casp6 inh = human caspase-6 inhibitors, primary screen, biochemical, VEID-R110 fluorescence, single point, set 2. AID 686996, 2013. inhibition, % at 12.5 µM. purified caspase-6, Z-VEID-R110 cleavage fluorescence. P55212. 0.53% of 350,000 active;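 active means mean inhibition across replicates at least about 35%, with every replicate also reaching that limit, limit read from the data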;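 further: 0% = median of neutral control wells and 100% = no fluorescence left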
Target sequence (P55212 24-179 limits assumed): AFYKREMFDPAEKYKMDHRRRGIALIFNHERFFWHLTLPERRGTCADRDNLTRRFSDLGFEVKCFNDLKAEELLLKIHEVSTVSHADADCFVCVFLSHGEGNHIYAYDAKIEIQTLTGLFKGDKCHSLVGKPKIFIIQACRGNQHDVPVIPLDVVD
Target sequence (P55212 194-293 limits assumed): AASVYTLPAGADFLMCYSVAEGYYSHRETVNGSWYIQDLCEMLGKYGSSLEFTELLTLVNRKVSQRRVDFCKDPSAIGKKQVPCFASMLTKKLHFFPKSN
Scp-1 inhibitor = Scp-1 phosphatase inhibitors, primary screen, biochemical, colorimetric, uHTS | Carboxy-terminal domain RNA polymerase II polypeptide A small phosphatase 1 (Homo … | Recombinant Scp1, phosphopeptide, malachite green phosphate absorbance | inhibition, % at 20 µM | 0.88% of 340,000 active;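 active means inhibition above about 50% at 20 µM, limit read from the data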;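 further: plate controls were DMSO wells with enzyme for no effect and wells lacking enzyme for full effect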
Target sequence (Q9GZU7 76-261 limits assumed): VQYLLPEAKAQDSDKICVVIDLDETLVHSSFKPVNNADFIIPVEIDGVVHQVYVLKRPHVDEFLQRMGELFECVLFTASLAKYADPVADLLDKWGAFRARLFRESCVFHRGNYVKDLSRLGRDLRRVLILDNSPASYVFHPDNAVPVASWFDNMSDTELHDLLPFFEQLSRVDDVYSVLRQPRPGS
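System: SCP-1 catalytic domain; Reagent: Phospho 17-mer peptide substrate; Doses: one concentration, 20 µM, with 1.0% DMSO; Incubation: 45 min room-temperature reaction, 5 min colour, 30 min stabiliser; Signal: Phosphate-binding colour reagent, absorbance read at 630 nm.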
DNMT1 block = human DNMT1 methyltransferase inhibitors, primary screen, biochemical, molecular beacon, fluorescence, HinP1I cleavage, uHTS. DNA (cytosine-5)-methyltransferase 1 (Homo sapiens), P26358. inhibition (reported as % activation of signal), % at 10 µM. 0.83% of 360,000 active; in the data active means inhibition above about 50%
SUMO1-SIM PPI = modulators of SUMO1 protein-protein interactions, primary screen, biochemical, uHTS | Small ubiquitin-related modifier 1 (Homo sapiens), P63165 | SUMO1 binding to a labelled peptide, TR-FRET, 1 h | inhibition, % at 20 µM | 0.33% of 360,000 active; in the data active means inhibition above about 37%
STEP block = STEP phosphatase inhibitors, primary screen, biochemical, fluorescence intensity, uHTS; Tyrosine-protein phosphatase non-receptor type 5 (Homo sapiens), P54829; recombinant STEP, OMFP fluorogenic substrate; inhibition, % at 20 µM; 0.25% of 360,000 active;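 active means inhibition at 20 µM, scaled per plate between control wells, above about 37%, limit read from the data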;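 further: 0% = DMSO with enzyme and substrate and 100% = substrate only without enzyme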
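System: isolated STEP enzyme; schedule: 20 min enzyme reaction at room temperature, protected from light; medium: Bis-Tris buffer pH 6.0, 2.5 mM DTT, 0.005% Tween 20; signal: fluorescence, 480/540 nm; dosing: single compound dose of 20 µM, 1% DMSO final; also added: OMFP substrate, 25 µM final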
LMPTP inh = LMPTP phosphatase inhibitors, primary screen, biochemical, fluorescence intensity, uHTS; recombinant LMPTP-A, OMFP fluorogenic substrate; 0.22% of 360,000 active; inhibition, % at 20 µM;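 active means compounds that cut the enzyme signal by at least half of the control window in the single-dose screen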;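 further: plate controls were DMSO wells with enzyme plus substrate for no effect and substrate without enzyme for full effect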
Target sequence (P24666 whole entry, looked up): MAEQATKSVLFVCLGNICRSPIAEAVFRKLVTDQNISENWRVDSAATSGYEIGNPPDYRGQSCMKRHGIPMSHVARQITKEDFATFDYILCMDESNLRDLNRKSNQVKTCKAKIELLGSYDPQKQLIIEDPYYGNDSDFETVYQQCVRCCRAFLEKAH
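Test system – LMPTP-A enzyme · Amount – LMPTP-A at 0.625 nM final in the reaction · Buffer or medium – Bis-Tris pH 6.0, DTT, detergent · Reagent – OMFP 400 µM · Doses – single 20 µM dose · Schedule – reaction 50 min, room temperature, dark · Detection – fluorescence intensity of OMFP turnover product · Evaluation – percent inhibition versus substrate-only and uninhibited controls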
Active calls of the source: *; . = no result given. Hits are enriched below; roughly 1.7% of the tested compounds scored in any of these assays.

SMILES | Casp6 inh | Scp-1 inhibitor | DNMT1 block | SUMO1-SIM PPI | STEP block | LMPTP inh
CC1CC(C)C[N+](=C2C=C(N3CCCC3)CC(C)(C)C2)C1 (stereo unspecified) | -1 | 96* | 5 | 2 | 0 | 0
N=C(N)SCc1ncccc1O | 43* | 9 | 23 | 9 | 3 | 10
COc1ccccc1C(=O)NC1CC2CCC(C1)N2Cc1ccccc1 (stereo unspecified) | -12 | -6 | -3 | 1 | 1 | -2
Cc1ccc(NC(=O)c2ccc([N+](=O)[O-])o2)cc1S(=O)(=O)N1CCOCC1 | 41* | 1 | -4 | 0 | 1 | -1
Cc1[nH]cnc1CN1CCc2c(c3ccccc3n2C)C1=O | 81* | -9 | -11 | 11 | 2 | 4
Nc1cccc2c(O)cc(S(=O)(=O)O)cc12 | . | 93* | 114* | 76* | 92* | 78*
CC(=O)Oc1cc(C(=O)OCC(=O)N2CCc3ccccc3C2)cc(OC(C)=O)c1OC(C)=O | 31 | 53* | 5 | 7 | 6 | 2
N#Cc1nc(Cc2cccc3ccccc23)oc1NCC1CCCO1 (stereo unspecified) | . | -6 | -7 | -3 | -2 | 0
C=CCOc1ccc(/C=N/NC(=O)CN2CCOCC2)cc1OCC | -1 | -8 | -1 | 6 | -4 | 1
O=C1c2ccc(Oc3cccc([N+](=O)[O-])c3)cc2C(=O)N1c1ccccn1 | 0 | -4 | 3 | -9 | 1 | 0
COc1ccc(N(CC(=O)NCc2ccco2)S(=O)(=O)c2ccc(C)cc2)cc1OC | 0 | 3 | 2 | 5 | 0 | 0
Nc1nc(CCl)nc(Nc2cccc3ccccc23)n1 | -1 | -3 | 1 | -3 | -1 | -1
N=C1C(c2nc(-c3ccc(Cl)cc3)cs2)=C(O)CN1NC(=O)c1ccc(O)cc1 | -1 | -9 | 9 | 12 | 2 | 14
CN1CC2([N+](=O)[O-])CC=C(OCCO)C([N+](=O)[O-])(C1)C2 (stereo unspecified) | 39* | 6 | 9 | 0 | -1 | -1
CCCCN(C(=O)c1cc(-c2ccco2)nc2ccccc12)c1c(N)n(CCC)c(=O)[nH]c1=O | 28 | 61* | 53* | 3 | 6 | 9
COc1cc(/C=C/c2ccc(O)cc2)cc(OC)c1 | 3 | 1 | -34 | 4 | -3 | 3
Cc1ccccc1NC(=O)C1Cc2ccccc2CN1C(=O)c1ccco1 (stereo unspecified) | 6 | -5 | -5 | 3 | 2 | 1
O=C(NCC1CCCCC1)c1cc(S(=O)(=O)N2CCOCC2)ccc1F | 1 | -6 | 2 | -4 | -3 | -1
Cc1ccnc(NC(c2ccccc2)c2ccc3cccnc3c2O)c1 (stereo unspecified) | 0 | -15 | -10 | -11 | 3 | 3
Cc1cc(C)n2cc(CSCc3ccccc3)nc2n1 | 0 | -4 | 1 | -1 | 3 | 0
COc1ccc(Br)cc1C1CC(=O)N2CN(C)CSC2=C1C#N (stereo unspecified) | 35* | -5 | -10 | 12 | 18 | 10
CCn1cc(C(=O)O)c(=O)c2cc(F)c(N3CCN(S(=O)(=O)c4ccc5c(c4)OCCO5)CC3)cc21 | 0 | 1 | -1 | 5 | 0 | 62*
CS(=O)(=O)N(CC(=O)N1CCCCC1)C1CCCCC1 | . | 0 | 3 | 0 | 0 | 0
Cc1csc(NC(=O)CSc2nnc(Cc3cccn3C)n2CCc2ccccc2)n1 | 0 | -12 | -2 | 6 | 0 | 1
COc1cc(NC(=O)C2CCC(CNc3c(N4CCCCC4)c(=O)c3=O)CC2)cc(OC)c1 (stereo unspecified) | . | -3 | 52* | 7 | -2 | 1
SMILES | Casp6 inh | Scp-1 inhibitor | DNMT1 block | SUMO1-SIM PPI | STEP block | LMPTP inh
CCN1CCN(Cc2ccc(NC(=O)c3ccc(C)c(NC(=O)c4cccc5[nH]ccc45)c3)cc2C(F)(F)F)CC1 | -8 | 17 | -21 | -23 | 0 | 1
S=C(Nc1cccnc1)Nc1cccc2cnccc12 | 44* | -5 | -13 | -11 | 0 | 3
O=C(CN1C(=O)/C(=C/c2ccco2)SC1=S)Nc1ccc(C(=O)O)c(O)c1 | 73* | 50 | 95* | 78* | 64* | 43
Cc1ccc(N(CCC#N)C(=O)CCl)cc1C | 17 | -4 | 12 | 2 | 1 | -1
Cc1ccc(NC(=O)CN2C(=O)N/C(=C/c3cccn3-c3ccc(C(=O)O)cc3)C2=O)cc1 | . | 93* | 107* | 49* | 97* | 50*
Cn1c(=O)c2cc(S(=O)(=O)NC(C(=O)Nc3cccnc3)c3ccccc3)ccc2n(C)c1=O (stereo unspecified) | 4 | -10 | 1 | 7 | 4 | -1
CC(C)(O)C1Cc2cc(/C=C/C(=O)O)c(O)cc2O1 (stereo unspecified) | . | 95* | 22 | -3 | 1 | 1
CNC[C@H]1Oc2cc(C#Cc3cccc(OC)c3)ccc2S(=O)(=O)N([C@@H](C)CO)C[C@@H]1C | -5 | . | . | . | . | .
COc1ccc([C@H]2C(C#N)=C([S-])N[C@](C)(O)[C@@H]2[n+]2ccccc2)cc1 | -13 | -8 | 47 | -34 | -1 | 49*
C[C@H](CO)N1C[C@H](C)[C@@H](CN(C)Cc2ccc(C(=O)O)cc2)Oc2ccc(NC(=O)NC3CCCCC3)cc2CC1=O | 0 | . | . | . | . | .
O=C(CCN1C(=O)/C(=C/c2ccc3c(c2)OCO3)SC1=S)Nc1ccccc1 | . | -8 | 44 | -1 | 2 | 0
O=C(COC(=O)c1cccc(S(=O)(=O)N2CCCCC2)c1)NCc1cccc(Cl)c1 | 1 | . | 2 | 2 | -2 | 0
Cc1ccc(Nc2ccc(N)cc2S(=O)(=O)O)cc1 | 62* | 15 | 13 | 27 | 5 | 67*
Cc1cccc2nc3ccccc3cc12 | 2 | -7 | 9 | -18 | -2 | 2
Cc1ccc(C)c(S(=O)(=O)N2CCN(C(C)C(=O)Nc3ccccc3-c3ccccc3)CC2)c1 (stereo unspecified) | 35* | 4 | 4 | 2 | 0 | 4

Compound activity from PubChem.
